Molecules are shown by their SMILES. Active and inactive are the calls of the source. The rule behind the calls is not given here. A value given as a limit tells only on which side of the number the result lay.

The species named for series [1] is Homo sapiens. Briefly: Inhibition of P-gp in human K562/A02 cells assessed as potentiation of doxorubicin-induced cytotoxicity by measuring fold reduction in doxorubicin IC50 at 1.0 uM after 48 hrs by MTT assay relative to doxorubicin alone. The class given is cell-based. The gist of the method: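 K562/A02 cells (1×10^4 cells per well) were exposed to a DOX concentration series, alone or with modulator at 1.0 μM, for 48 h. Viability was read by MTT at 490 nm. Reversal fold = DOX IC50 without inhibitor / DOX IC50 with inhibitor, mean ± SD of three tests.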
Background: Tetrazolium assays rely on reduction of a dye to a coloured formazan, in cell work by metabolically active cells.

A short description of series [2]: Cytotoxicity against human K562 cells assessed as cell viability at 1.0 uM after 48 hrs by MTT assay (reference value: >99%). The class given is cell-based. As to conditions: read-out: Activity.
A short description of series [3]: Cytotoxicity against human K562/A02 cells assessed as cell viability at 1.0 uM after 48 hrs by MTT assay (reference value: >99%). Format: cell-based. As to conditions: read-out: Activity.
The species entered for series [4] is Homo sapiens. Briefly: Inhibition of P-gp in human K562/A02 cells assessed as accumulation of doxorubicin at 0.1 uM to 5.0 uM after 150 mins by fluorescence spectrophotometric analysis. Format: cell-based. In a few lines:
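K562/A02 cells (4×10^5) were incubated 150 min at 37 °C with 20.0 μM DOX plus modulator at various concentrations, with 0.1% DMSO as negative control. Cells were washed with cold PBS and lysed in HCl/Triton X-100/isopropanol. DOX fluorescence was read at ex 460 / em 587 nm. Mean ± SD, n = 3.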

The species entered for series [5] is Homo sapiens. As to the kind of experiment: Inhibition of ATPase activity in human P-gp membrane fraction at 0.5 uM in presence of ATP after 1 hr by luciferase […]. The class given is cell membranes. In a few lines:
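Human P-gp membrane fraction (~25 μg) was incubated with compound at 0.5, 5.0 or 50.0 μM in 0.5% DMSO, with a 100 μM sodium vanadate reference. Reaction was started with 5.0 mM MgATP, 1 h at 37 °C. Remaining ATP was read by luciferase luminescence after 20 min at room temperature, relative to vanadate. n = 3.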

The test system of the next series is Rattus norvegicus. As to the kind of experiment: Effect on plasma concentration of doxorubicin in Sprague-Dawley rat at 5 mg/kg, iv co-administered with doxorubicin measured after 8 hrs by LC-MS/MS analysis. The class given is ADME, organism-based. As to conditions: in vivo. In a few lines:
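Male SD rats received DOX 10 mg/kg i.v. alone or with modulator 5 mg/kg i.v. Orbital blood was taken at 5 min to 8 h. Plasma DOX was measured by LC-MS/MS with DNR (0.5 μg/mL) as internal standard. Mean ± SD, n = 3.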

The species named for series [6] is Homo sapiens. Briefly: Inhibition of P-gp mediated efflux in human K562/A02 cells assessed as intracellular Rh123 accumulation at 1.0 uM measure up to 90 mins by flow cytometric analysis. Format: cell-based. The gist of the method: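 K562/A02 cells were loaded with 5 μM Rh123 for 90 min at 37 °C and washed three times. They were then incubated with or without modulator at 37 °C for 5, 10, 25, 30, 60 and 90 min. Retained Rh123 MFI per 10000 cells was measured by flow cytometry. 0.1% DMSO negative control, n = 3.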
(In general: Flow cytometry measures light scatter and fluorescence of single cells or particles in a stream.)

The nature of series [7]: Cytotoxicity against human K562/A02 cells assessed as cell viability at 5.0 uM after 48 hrs by MTT assay (reference value: >99%). The class given is cell-based. The settings on record: read-out: Activity.
For series [8], the species on record is Homo sapiens. The settings on record: 5 uM.
The species named for series [9] is Homo sapiens. As to conditions: 5 uM. This is another data set of the same source.
The species entered for series [10] is Homo sapiens. The settings on record: 5.0 uM.
A further series is described as follows: in vitro. The settings on record: human, K562 cells.
The nature of series [11]: Inhibition of CYP3A4 in rat liver microsomes assessed as decrease in 6beta-OH testosterone levels using testosterone as substrate by HPLC analysis. The class given is ADME. The gist of the method: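 Rat liver microsomes were isolated by differential centrifugation, with protein measured by Bradford assay. They were incubated with testosterone, without or with inhibitor at 2.5, 5.0, 10.0, 20.0 and 40.0 μM; ketoconazole was the reference inhibitor. 6β-OH testosterone was quantified by C18 reverse-phase HPLC (water/acetonitrile gradient, 35 °C, 1.0 mL/min, UV 254 nm). Mean ± SD, three independent experiments.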
On the technique in general: Microsomes from liver hold many membrane-bound enzymes, among them those of drug oxidation.

The test system of series [12] is K562. As to the kind of experiment: Antiproliferative activity against human K562 cells assessed as cell viability at 5.0 uM after 48 hrs by MTT assay (reference value: >99%). The class given is functional. The settings on record: K562, 48 h, read-out: Activity.
The next series concerns HUVEC. As to the kind of experiment: Cytotoxicity against HUVEC assessed as reduction in cell viability after 48 hrs by MTT assay. Format: cell-based. As to conditions: Homo sapiens. The gist of the method:
(§1)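 MTT assay on HUVEC, K562 or K562/A02 cells seeded at 1×10^4 cells per well, using serial compound concentrations. Formazan was dissolved in DMSO and read at 490 nm. IC50 was obtained from log dose–response curves, mean ± SD of three independent tests.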

Series [13] in a line: Selective ratio of IC50 for human K562/A02 cells to IC50 for human K562 cells. The class given is functional.
Series [14] concerns K562. As to the kind of experiment: Cytotoxicity against human K562 cells assessed as reduction in cell viability after 48 hrs by MTT assay. As to conditions: K562, 48 h. The class given is functional, cell-based. The gist of the method:
as §1

The subject of series [15] is K562/A02. Briefly: Cytotoxicity against human K562/A02 cells assessed as reduction in cell viability after 48 hrs by MTT assay. The class given is functional, cell-based. The settings on record: K562/A02, 48 h. In a few lines: as §1
Series [16] can be described thus: Elimination half life in Sprague-Dawley rat at 10 mg/kg, iv by LC-MS/MS analysis. As to conditions: in vivo, read-out: beta t1/2 (converted). Format: ADME, organism-based.
Series [17] concerns K562/A02. Briefly: Antiproliferative activity against human K562/A02 cells assessed as cell viability at 5.0 uM after 48 hrs by MTT assay (reference value: >99%). The class given is functional. The settings on record: K562/A02, 48 h, read-out: Activity.

In the case of `COc1cc2c(cc1OC)CN(CCc1ccc(Nc3nc(-c4ccccc4)nc4cc(OC)c(OC)cc34)cc1)CC2`, the fold change (FC) in the series listed under Homo sapiens [1] stood at 10.1. Besides, the viability at 48 h, 1 µM in [2] is over 99%; in series [3] it was 97.3%.

Turning to `COc1cc2c(cc1OC)CN(CCc1ccc(Nc3nc(-c4ccccc4)nc4cc(Cl)ccc34)cc1)CC2`, the fold change (FC) in the series filed under Homo sapiens [1] was 8.2. Also, the values for the viability at 48 h, 1 µM in series [2] and in series [3] were over 99% and 95.3%, respectively.

For `COc1cc2c(cc1OC)CN(CCc1ccc(Nc3nc(-c4ccc([N+](=O)[O-])cc4)nc4ccccc34)cc1)CC2`, in the series filed under Homo sapiens [1], the fold change (FC) was determined as 3. The values for the viability at 48 h, 1 µM in series [2] and in series [3] were 94.7% and over 99%, respectively.

Turning to `COc1ccc(C(=O)Nc2ccccc2C(=O)Nc2ccc(CCN3CCc4cc(OC)c(OC)cc4C3)cc2)cc1OC`, the inhibition entry in the series filed under Homo sapiens [4], in the series filed under Homo sapiens [5] and in the series listed under Homo sapiens [6] was “Active” in each case. The fold change (FC) in the series filed under Homo sapiens [1] stood at 18.6. Moreover, the viability at 48 h, 1 µM in series [2] was 97.5%; in [3], over 99%. Besides, the Activity entry with Rattus norvegicus is listed as “Non-Toxic”.

As for `COc1cc2c(cc1OC)CN(CCc1ccc(Nc3nc(-c4cccc(C)c4)nc4ccccc34)cc1)CC2`, the fold change (FC) in the series filed under Homo sapiens [1] amounted to 8.9. Moreover, the viability at 48 h, 1 µM in [2] worked out at 92.9%; in series [3], 92.1%.

As for `COc1cc2c(cc1OC)CN(CCc1ccc(Nc3nc(-c4ccc5c(c4)OCO5)nc4ccccc34)cc1)CC2`, the fold change (FC) in the series listed under Homo sapiens [1] worked out at 15.5. In addition, the viability at 48 h, 1 µM came to 91.4% in [2] and 89.2% in series [3].

Consider `COc1cc2c(cc1OC)CN(CCc1ccc(Nc3nc(-c4ccc(F)cc4)nc4ccccc34)cc1)CC2`, for which the fold change (FC) in the series filed under Homo sapiens [1] was found to be 3.3. The viability at 48 h, 1 µM in [2] and in series [3] was over 99% each time.

Regarding `COc1cc2c(cc1OC)CN(CCc1ccc(Nc3nc(-c4ccccc4)nc4ccccc34)cc1)CC2`, the fold change (FC) in the series listed under Homo sapiens [1] stood at 7.7. Moreover, the viability at 48 h, 1 µM in series [2] is 98.7%; in series [3], over 99%.

As for `COc1cc2c(cc1OC)CN(CCc1ccc(Nc3nc(-c4ccccc4OC)nc4ccccc34)cc1)CC2`, in the series filed under Homo sapiens [1], the fold change (FC) is 10.9. Besides, the viability at 48 h, 1 µM in series [2] and in series [3] was over 99% throughout.

As to `COc1ccc(-c2nc(Nc3ccc(CCN4CCc5cc(OC)c(OC)cc5C4)cc3)c3ccccc3n2)cc1`, the fold change (FC) in the series filed under Homo sapiens [1] turned out to be 7.9. The viability at 48 h, 1 µM in series [2] is over 99%; in series [3], 85.2%.

As to `COc1ccc(CCN(C)CCCC(C#N)(c2ccc(OC)c(OC)c2)C(C)C)cc1OC` (configuration not stated), the viability at 48 h, 5 µM was 88.3% in series [7] and over 99% in the series “in vitro”. The inhibition result in the series listed under Homo sapiens [8] was “inactive”. The Activity entry in the series on Rattus norvegicus is on record as “Toxic”. Further, the inhibition result in the series listed under Homo sapiens [9] and in the series filed under Homo sapiens [10] was “Active” in each case.

For the compound `COc1ccc(-c2nc(Nc3ccc(CCN4CCc5cc(OC)c(OC)cc5C4)cc3)c3ccccc3n2)cc1OC`, the fold change (FC) in the series filed under Homo sapiens [1] stood at 17.2. Moreover, the viability at 48 h, 1 µM was 95.1% in [2] and over 99% in [3].

For the compound `COc1cc2c(cc1OC)CN(CCc1ccc(Nc3nc(-c4ccc5ccccc5n4)nc4ccccc34)cc1)CC2`, the fold change (FC) in the series listed under Homo sapiens [1] was 2.6. The figures for the viability at 48 h, 1 µM in series [2] and in series [3] were over 99% and 92.1%, respectively.

`COc1cc2c(cc1OC)CN(CCc1ccc(Nc3nc(-c4cccnc4)nc4ccccc34)cc1)CC2`: the fold change (FC) in the series filed under Homo sapiens [1] turned out to be 5.9. Further, the viability at 48 h, 1 µM is over 99% in [2] and 97.9% in series [3].

As to `CC(=O)N1CCN(c2ccc(OCC3COC(Cn4ccnc4)(c4ccc(Cl)cc4Cl)O3)cc2)CC1` (configuration not stated) [KETOCONAZOLE], in [11], the “inhibition (INH)” value was “Dose-dependent effect”.

Regarding `COc1cc2c(cc1OC)CN(CCc1ccc(Nc3nc(-c4ccc(C(C)(C)C)cc4)nc4ccccc34)cc1)CC2`, in the series listed under Homo sapiens [1], the fold change (FC) stood at 1.9. In addition, the viability at 48 h, 1 µM is over 99% in series [2] and 91.3% in series [3].

In the case of `COc1cccc(-c2nc(Nc3ccc(CCN4CCc5cc(OC)c(OC)cc5C4)cc3)c3ccccc3n2)c1`, in the series listed under Homo sapiens [1], the fold change (FC) was found to be 14.6. Also, the viability at 48 h, 1 µM in series [2] and in [3] was over 99% each time.

Broadly, the IC50 is the midpoint of a concentration-inhibition curve. Regarding `COc1cccc2c1C(=O)c1c(O)c3c(c(O)c1C2=O)C[C@@](O)(C(=O)CO)C[C@@H]3O[C@H]1C[C@H](N)[C@H](O)[C@H](C)O1` [DOXORUBICIN], the viability at 5 µM was 8.8% with K562 [12] and 96.4% in the series with K562/A02 [17]. In addition, the IC50 in the series on HUVEC was found to be 8.65 µM; in the series on K562 [14] it was 0.62 µM; in the series with K562/A02 [15], 89.8 µM. For the same compound, the “Ratio IC50” value in series [13] stood at 144.8. The half-life in series [16] is 1.6 h.

Turning to `COc1cc2c(cc1OC)CN(CCc1ccc(Nc3nc(-c4ccc(C)cc4)nc4ccccc34)cc1)CC2`, the fold change (FC) in the series filed under Homo sapiens [1] is 7.5. The viability at 48 h, 1 µM in [2] turned out to be 93.4%; in series [3], 94.2%.

Consider `COc1cc2c(cc1OC)CN(CCc1ccc(Nc3nc(-c4cccc([N+](=O)[O-])c4)nc4ccccc34)cc1)CC2`, for which the fold change (FC) in the series filed under Homo sapiens [1] was found to be 13.4. Also, the viability at 48 h, 1 µM in series [2] and in [3] was over 99% throughout.

For `COc1cc2c(cc1OC)CN(CCc1ccc(Nc3nc(-c4ccc(Cl)cc4)nc4ccccc34)cc1)CC2`, the fold change (FC) in the series listed under Homo sapiens [1] stood at 6. Besides, the viability at 48 h, 1 µM in [2] and in [3] was over 99% each time.

Source of the values: ChEMBL document CHEMBL4049421, “Design, Synthesis, and Pharmacological Characterization of N-(4-(2 (6,7-Dimethoxy-3,4-dihydroisoquinolin-2(1H)yl)ethyl)phenyl)quinazolin-4-amine Derivatives: Novel Inhibitors Reversing P-Glycoprotein-Mediated Multidrug Resistance” (J Med Chem, 2017).
